Test results taken from article PMC4780734 (International Journal of Nanomedicine, 2016).
Entries after “also recorded” stand apart in the source; their conditions may differ.

Experiments:
[1] = Particle size distribution by dynamic light scattering; assay type: physicochemical; conditions: hydrodynamic size
[2] = Critical aggregation concentration by fluorescence pyrene method; assay type: physicochemical; conditions: in saline
[3] = Lower critical solution temperature; assay type: physicochemical
[4] = Solubility of the isolated solid; assay type: physicochemical; conditions: light yellow solid
[5] = test system: non-small-cell lung carcinoma A549 cells; assay: Biodistribution of Cy5.5-labeled PP by ex vivo imaging in tumor-bearing mice; parameters: species or system BALB/C nude mice; conditions: Cy5.5-labeled PP 60 mg/kg IV
Method in brief: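 BALB/C nude mice (5 weeks, 15–20 g) were acclimatised for 4 days. A549 cells (1×10^7 in serum-free RPMI 1640) were injected s.c. into the right flank. After 2 weeks, with tumours at 250–300 mm3, mice received the Cy5.5-labelled conjugate (60 mg/kg in saline) IV via the tail vein. Mice were killed at 12, 24, 48 and 72 h, with blood taken by cardiac puncture. Tumour, muscle, liver, kidney, spleen, lung and blood were imaged by CCD camera through a 680–720 nm Cy5.5 emission filter.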

[6] = Clearance study of Cy5.5-labeled PP from major organs by ex vivo imaging; assay type: in vivo, BALB/C nude mice; conditions: Cy5.5-labeled PP 300 mg/kg IV, mice without tumor, postinjection
Method in brief: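 Tumour-free BALB/C nude mice (n=30; 5 weeks, 15–20 g; acclimatised 4 days) received the Cy5.5-labelled conjugate at 300 mg/kg IV via the tail vein. Mice were killed at short intervals during week 1, then weekly. Dissected organs were imaged by CCD camera through a 680–720 nm Cy5.5 filter until each organ's intensity fell below that of a blank organ.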

[7] = Bioimaging of Pt in mouse kidney by laser ablation ICP-MS; assay type: in vivo; conditions: listed as PP
Method in brief: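 Mouse kidneys were dissected at 2, 12 and 24 h after IV injection, following the biodistribution procedure. Reference drug was dosed to match on (dach)Pt content. Kidneys were cryostat-sectioned at 100 μm and dried at room temperature. Pt was mapped by femtosecond laser ablation ICP-MS.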

[8] = Pharmacokinetic study after single IV injection; assay type: in vivo, male Sprague–Dawley rats
male ICR mice = assay: Acute toxicity study; assay type: in vivo
In vitro release of = assay type: physicochemical; conditions: for accumulated amount of released (dach)Pt(II): pH 7.4, 37°C
Method in brief: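 Conjugate solution (2 mg/mL) was dialysed in cellulose tubing (MWCO 2,000 Da) against phosphate buffer at pH 5.4 or 7.4, at 37°C with stirring at 100 rpm under sink conditions. Dialysate was sampled at set times over 10 days. Released Pt was measured by ICP-MS and expressed as cumulative % of total loaded (dach)Pt.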

[9] = test system: gastric tumor cell line (MKN-28); assay: Nude mouse xenograft trial; assay type: in vivo, BALB/C nude mice
Method in brief: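 MKN-28 xenografts were grown in BALB/C nude mice (5 weeks, 15–20 g). Test and reference drugs were dosed to equal (dach)Pt content, at 8 mg (dach)Pt/kg, and reference drug was also given at 16 mg (dach)Pt/kg. Tumour growth and body weight were monitored.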

[NP(MPEG550)(AE)(AA)Pt(dach)]n [Polyplatin]
mean diameter [1]: 55.1 nm
critical aggregation concentration (CAC) [2]: 18.5 mg/L
critical aggregation concentration (CAC) ([2]; unit as printed in b33): 18.5 mg/L
Lower critical solution temperature (LCST) ([3]; 5% solution): higher than 100 °C
Lower critical solution temperature (LCST) ([3]; given with the synthesis): > 100 °C
solubility [4]: soluble in water and polar organic solvents
plasma concentration course (fluorescence) ([5]; 12 to 72 hours postinjection): decrease slowly
tumor accumulation / tumor selectivity ([5]; A549 tumor-bearing mice, EPR effect, listed as PP): high tumor selectivity
time of maximum concentration in tumor ([5]; A549 tumor-bearing mice, postinjection): 48 h
tumor-to-tissue ratio, maximum value ([5]; at 48 hours postinjection): 12
time to clearance from all the major organs including the liver [6]: about 4 weeks
excretion of platinum from kidney ([7]; 12 and 24 hours postinjection): more rapidly excreted than monomeric OX
platinum distribution/accumulation in kidney ([7]; 2 hours postinjection, same dose based on (dach)Pt content): accumulates much less in kidney; also recorded: much less and relatively homogeneous distribution; also recorded: accumulated much less in the kidney
clearance time relative to OX ([8]; PP (6.3 mL/h) compared with OX (116.36 mL/h)): about 18 times
half-life of the β phase relative to OX ([8]; PP compared with OX, rats): more than twice longer
t1/2 β ([8]; single IV 1 mg (dach)Pt/kg, male rats, listed as PP): 13.3 h
body weight change depending on the dose (male ICR mice; 5, 50, 300 and 2,000 mg/kg IV, 14 days): no considerable difference in body weight change
LD50 (male ICR mice; IV in saline, ICR mice, 14 days observation): more than 2000 mg/kg
accumulated amount of platinum released (In vitro release of; pH 5.4, 37°C, 10 days): 98%
accumulated amount of released (dach)Pt(II) (In vitro release of; 24 hours): 18%
accumulated amount of released (dach)Pt(II) (In vitro release of; 10 days): 72%
antitumor activity ([9]; 8 mg (dach)Pt/kg IV on days 1, 5, 9, MKN-28 xenograft): comparable to OX
death of test mice ([9]; 16 mg (dach)Pt/kg IV, MKN-28 xenograft): without any death
antitumor efficacy compared with OX, overall ([9]; MKN-28 xenograft, listed as PP): remarkably higher antitumor activity
systemic toxicity compared with OX ([9]; MKN-28 xenograft, listed as PP): lower systemic toxicity; also recorded: low systemic toxicity
antitumor activity ([9]; double dose of 16 mg (dach)Pt/kg IV on days 1, 5, 9, MKN-28 xenograft, listed as PP): much better activity
body weight changes ([9]; low and high doses, during the drug injection period (days 1, 5, and 9)): nearly no body weight changes

O=C1[O][Pt]2([NH][C@@H]3CCCC[C@H]3[NH]2)[O]C1=O [Oxaliplatin, oxaliplatin, reference compound]
AUC ([8]; single IV 1 mg (dach)Pt/kg, male rats, listed as OX): 2,320.4 ng h/mL
